Assay results from ChEMBL document CHEMBL1136109, “Polymer-assisted solution-phase (PASP) parallel synthesis of an alpha-ketothiazole library as tissue factor VIIa inhibitors” (Bioorg Med Chem Lett, 2003).

Assays:
Coagulation factor VII = target: T1, Coagulation factor VII (Homo sapiens, UniProt P08709); experiment: Inhibition of tissue coagulation factor VII
T1 sequence (P08709 whole entry): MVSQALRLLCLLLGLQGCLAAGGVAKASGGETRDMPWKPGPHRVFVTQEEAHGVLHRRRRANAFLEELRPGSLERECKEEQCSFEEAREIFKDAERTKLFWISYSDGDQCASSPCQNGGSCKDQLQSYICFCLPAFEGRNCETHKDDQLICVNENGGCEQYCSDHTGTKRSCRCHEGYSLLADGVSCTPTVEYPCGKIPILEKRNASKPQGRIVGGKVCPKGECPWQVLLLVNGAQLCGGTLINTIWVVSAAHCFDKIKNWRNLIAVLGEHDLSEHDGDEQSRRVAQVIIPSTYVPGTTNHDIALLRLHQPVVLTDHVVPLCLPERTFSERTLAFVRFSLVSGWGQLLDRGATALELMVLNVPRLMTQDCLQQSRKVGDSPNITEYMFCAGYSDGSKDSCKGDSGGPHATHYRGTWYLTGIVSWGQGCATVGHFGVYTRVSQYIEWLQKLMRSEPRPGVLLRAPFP
How it was run: (§1)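 Chromogenic enzyme assays: factor Xa, thrombin (IIa), or tissue factor/VIIa complex, each with its own specific chromogenic substrate. Activity was followed as the rise in absorbance at 405 nm from released p-nitroaniline as substrate was cleaved. Inhibition was taken as the reduced change in absorbance and expressed as IC50.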

Coagulation factor X = Coagulation factor X (Homo sapiens, UniProt P00742); experiment: Inhibition of coagulation factor X; how it was run: as §1
Prothrombin = Prothrombin (Homo sapiens, UniProt P00734); experiment: Inhibitory activity against thrombin (IIa); how it was run: as §1
[1] = target: Thrombin and coagulation factor VII (Homo sapiens) (UniProt P00734+P08709); experiment: Selectivity ratio for tissue factor VIIa and thrombin (IIa); type: protein assay

Coagulation factor X, sequence (P00742 41-179 limits assumed): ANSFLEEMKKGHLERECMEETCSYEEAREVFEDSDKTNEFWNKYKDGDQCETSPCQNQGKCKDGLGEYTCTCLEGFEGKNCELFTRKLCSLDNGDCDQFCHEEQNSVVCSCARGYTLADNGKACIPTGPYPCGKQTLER
Coagulation factor X, sequence (P00742 235-488 limits assumed): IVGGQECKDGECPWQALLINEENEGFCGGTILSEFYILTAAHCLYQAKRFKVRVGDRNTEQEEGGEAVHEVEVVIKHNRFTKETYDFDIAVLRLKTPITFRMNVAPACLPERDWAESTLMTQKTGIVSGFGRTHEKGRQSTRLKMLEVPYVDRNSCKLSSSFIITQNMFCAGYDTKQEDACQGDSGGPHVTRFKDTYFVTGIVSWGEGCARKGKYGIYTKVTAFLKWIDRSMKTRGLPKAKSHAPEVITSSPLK

NC(=O)C[C@H](NC(=O)[C@@H](Cc1ccccc1)NS(=O)(=O)Cc1ccccc1)C(=O)N[C@@H](CCCN=C(N)N)C(=O)c1nccs1
IC50 (Coagulation factor VII): 1.03 µM
IC50 (Coagulation factor X): 2.1 µM
IC50 (Prothrombin): 60 µM

CC[C@@H](C)[C@H](NC(=O)[C@@H](Cc1ccccc1)NS(=O)(=O)Cc1ccccc1)C(=O)N[C@@H](CCCN=C(N)N)C(=O)c1nccs1
IC50 (Coagulation factor X): 0.38 µM
IC50 (Prothrombin): 19.3 µM
Ratio [1]: 64

Cc1ccccc1C[C@H](NC(=O)[C@@H](Cc1ccccc1)NS(=O)(=O)Cc1ccccc1)C(=O)N[C@@H](CCCN=C(N)N)C(=O)c1nccs1
Ratio [1]: 90

N=C(N)NCCC[C@H](NC(=O)[C@H](Cc1cccc(Cl)c1)NC(=O)[C@@H](Cc1ccccc1)NS(=O)(=O)Cc1ccccc1)C(=O)c1nccs1
IC50 (Coagulation factor VII): 0.23 µM
IC50 (Coagulation factor X): 0.27 µM
IC50 (Prothrombin): 14.6 µM
Ratio [1]: 63

Cc1cccc(C[C@H](NC(=O)[C@@H](Cc2ccccc2)NS(=O)(=O)Cc2ccccc2)C(=O)N[C@@H](CCCN=C(N)N)C(=O)c2nccs2)c1
Ratio [1]: 71

Cc1ccccc1C[C@H](NC(=O)[C@@H](Cc1ccccc1)NS(=O)(=O)Cc1ccccc1)C(=O)N[C@@H](CCCNC(=N)N)C(=O)c1nccs1
IC50 (Coagulation factor VII): 0.24 µM
IC50 (Coagulation factor X): 0.33 µM
IC50 (Prothrombin): 21.7 µM

N=C(N)NCCC[C@H](NC(=O)[C@H](Cc1cccc(C(F)(F)F)c1)NC(=O)[C@@H](Cc1ccccc1)NS(=O)(=O)Cc1ccccc1)C(=O)c1nccs1
IC50 (Coagulation factor VII): 0.8 µM
IC50 (Coagulation factor X): 1 µM
IC50 (Prothrombin): 84.9 µM
Ratio [1]: 106

N#CC[C@H](NC(=O)[C@@H](Cc1ccccc1)NS(=O)(=O)Cc1ccccc1)C(=O)N[C@@H](CCCNC(=N)N)C(=O)c1nccs1
IC50 (Coagulation factor VII): 1.45 µM
IC50 (Coagulation factor X): 2.4 µM
IC50 (Prothrombin): 100 µM
Ratio [1]: 69

NC(N)=NCCC[C@H](NC(=O)[C@H](Cc1cccnc1)NC(=O)[C@@H](Cc1ccccc1)NS(=O)(=O)Cc1ccccc1)C(=O)c1nccs1
IC50 (Coagulation factor VII): 0.2 µM
IC50 (Coagulation factor X): 0.29 µM
IC50 (Prothrombin): 100 µM

N=C(N)NCCC[C@H](NC(=O)[C@H](Cc1cccc(F)c1)NC(=O)[C@@H](Cc1ccccc1)NS(=O)(=O)Cc1ccccc1)C(=O)c1nccs1
IC50 (Coagulation factor VII): 0.2 µM
IC50 (Coagulation factor X): 0.25 µM
IC50 (Prothrombin): 15 µM
Ratio [1]: 75

N=C(N)NCCC[C@H](NC(=O)[C@H](Cc1cccnc1)NC(=O)[C@@H](Cc1ccccc1)NS(=O)(=O)Cc1ccccc1)C(=O)c1nccs1
Ratio [1]: 500

N=C(N)NCCC[C@H](NC(=O)[C@H](CC(N)=O)NC(=O)[C@@H](Cc1ccccc1)NS(=O)(=O)Cc1ccccc1)C(=O)c1nccs1
Ratio [1]: 58

N=C(N)NCCC[C@H](NC(=O)[C@H](Cc1ccc(F)c(F)c1)NC(=O)[C@@H](Cc1ccccc1)NS(=O)(=O)Cc1ccccc1)C(=O)c1nccs1
IC50 (Coagulation factor VII): 0.16 µM
IC50 (Coagulation factor X): 0.21 µM
IC50 (Prothrombin): 11.2 µM
Ratio [1]: 70

N#Cc1ccc(C[C@H](NC(=O)[C@@H](Cc2ccccc2)NS(=O)(=O)Cc2ccccc2)C(=O)N[C@@H](CCCNC(=N)N)C(=O)c2nccs2)cc1
IC50 (Coagulation factor VII): 0.34 µM
IC50 (Coagulation factor X): 0.9 µM
IC50 (Prothrombin): 50 µM
Ratio [1]: 147

N=C(N)NCCC[C@H](NC(=O)[C@H](Cc1ccccc1)NC(=O)[C@@H](Cc1ccccc1)NS(=O)(=O)Cc1ccccc1)C(=O)c1nccs1
IC50 (Coagulation factor VII): 0.042 µM
IC50 (Coagulation factor X): 0.027 µM
IC50 (Prothrombin): 4 µM
Ratio [1]: 95

N=C(N)NCCC[C@H](NC(=O)[C@H](Cc1ccccc1F)NC(=O)[C@@H](Cc1ccccc1)NS(=O)(=O)Cc1ccccc1)C(=O)c1nccs1
IC50 (Coagulation factor VII): 0.09 µM
IC50 (Coagulation factor X): 0.21 µM
IC50 (Prothrombin): > 30 µM
Ratio [1]: > 333

Cc1cccc(C[C@H](NC(=O)[C@@H](Cc2ccccc2)NS(=O)(=O)Cc2ccccc2)C(=O)N[C@@H](CCCNC(=N)N)C(=O)c2nccs2)c1
IC50 (Coagulation factor VII): 0.17 µM
IC50 (Coagulation factor X): 0.16 µM
IC50 (Prothrombin): 12 µM
